Experimental data reported in ChEMBL document CHEMBL1122075, “Absolute stereochemistry and dopaminergic activity of enantiomers of 2,3,4,5-tetrahydro-7,8-dihydroxy-1-phenyl-1H-3-benzazepine” (J Med Chem, 1982).

Assays:
Adenylate cyclase = test: Tested for ability to stimulate dopamine sensitive adenylate cyclase in rat caudate homogenate
Procedure, shortened: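 Rat striatal homogenates; dopamine-sensitive adenylate cyclase stimulation read as cyclic AMP production. EC50 is the molar concentration giving half-maximal stimulation of cAMP production over the concentration range tested.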

Rattus norvegicus [1] = species: Rattus norvegicus; test: Compound was tested for maximum response, the percent of cyclic AMP induced by 5 x 10 E-5 M dopamine
Canis familiaris [2] = species: Canis familiaris; test: Renal vascular resistance (RVR) in dog was determined; format: functional, Canis lupus familiaris
Procedure, shortened: (§1)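 Dogs anesthetized and surgically prepared for electromagnetic renal blood flow measurement, with carotid arterial pressure recorded. Drug infused into an antecubital vein at progressively increasing (generally threefold) concentrations to give cumulative dose-response data. RVR = mean arterial pressure / mean renal blood flow. ED15 is the average maximum cumulative dose lowering RVR by 15%.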

Canis familiaris [3] = species: Canis familiaris; test: Compound was tested for its renal vasodilator activity in dogs.; format: functional; conditions: Canis lupus familiaris; procedure, shortened: as §1
Rattus norvegicus [4] = species: Rattus norvegicus; test: Ability to induce contralateral rotations in rats having lesions in the substantia nigra.; format: functional
Procedure, shortened: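 Rotation counts in rats carrying unilateral left substantia nigra lesions. RD500 is the dose calculated to give 500 body rotations over a 2-h test period.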

Canis familiaris [5] = species: Canis familiaris; test: Percent av maximum in dog was determined; Expressed as av max (%); format: functional, Canis lupus familiaris
Canis familiaris [6] = species: Canis familiaris; test: Renal vascular resistance (RVR) in dog was determined; Not statistically significant; format: functional, Canis lupus familiaris; procedure, shortened: as §1
Rattus norvegicus [7] = species: Rattus norvegicus; test: Compound was tested for maximum response, the percent of cyclic AMP induced by 1 x 10 E-4 M dopamine; format: functional

Structure (SMILES)	EC50 (Adenylate cyclase) [nM]	Max response (Rattus norvegicus [1]) [%]	RVR (Canis familiaris [2])	ED15 (Canis familiaris [3]) [mg/kg]	RD500 (Rattus norvegicus [4]) [mg/kg]	Activity (Canis familiaris [5]) [%]	RVR (Canis familiaris [6])	Max response (Rattus norvegicus [7]) [%]
Cl.Oc1cc2c(cc1O)[C@@H](c1ccccc1)CNCC2	32	66	18	0.025	0.5	–	–	–
Cl.Oc1cc2c(cc1O)[C@H](c1ccccc1)CNCC2	–	–	–	> 0.55	> 2	9	9	27
Cl.Oc1cc2c(cc1O)C(c1ccccc1)CNCC2 (racemic)	71	68	19	0.031	0.7	–	–	–
NCCc1ccc(O)c(O)c1 [DOPAMINE]	3500	–	–	0.0027	–	–	–	–
